Laboratory results taken from ChEMBL document CHEMBL4266041, “Hydroxybiphenylamide GroEL/ES Inhibitors Are Potent Antibacterials against Planktonic and Biofilm Forms of Staphylococcus aureus” (J Med Chem, 2018).
Active and inactive are the calls of the source. The rule behind the calls is not given here.

Assays:
[1] = molecular target: T1, E. coli GroEL/ES (Escherichia coli, UniProt P0A6F5); test: Inhibition of Escherichia coli GroEL expressed in Escherichia coli DH5alpha/Escherichia coli GroES expressed in Escherichia coli BL21 (DE3) assessed as reduction in GroEL/GroES-mediated denatured MDH refolding after 20 to 40 mins by spectrometric analysis
T1 sequence (P0A6F5 whole entry, looked up): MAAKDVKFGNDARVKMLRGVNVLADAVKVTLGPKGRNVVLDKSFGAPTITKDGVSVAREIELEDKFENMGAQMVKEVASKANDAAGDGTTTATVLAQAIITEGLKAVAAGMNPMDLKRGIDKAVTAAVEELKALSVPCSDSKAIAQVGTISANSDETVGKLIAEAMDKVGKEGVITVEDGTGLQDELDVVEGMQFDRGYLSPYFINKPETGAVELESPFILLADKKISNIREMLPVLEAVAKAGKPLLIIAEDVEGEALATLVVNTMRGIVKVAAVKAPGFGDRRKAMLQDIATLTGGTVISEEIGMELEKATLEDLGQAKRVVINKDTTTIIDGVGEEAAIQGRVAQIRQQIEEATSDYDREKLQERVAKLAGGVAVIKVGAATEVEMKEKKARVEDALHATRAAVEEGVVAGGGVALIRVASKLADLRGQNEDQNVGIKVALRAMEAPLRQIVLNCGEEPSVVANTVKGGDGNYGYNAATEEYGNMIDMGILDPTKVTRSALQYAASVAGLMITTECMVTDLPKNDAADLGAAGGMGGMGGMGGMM
In short: (§1)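 Uses E. coli GroEL/ES with a denatured MDH or rhodanese reporter. GroEL first forms a binary complex with the denatured reporter. Refolding is started by adding ATP and GroES, then reporter enzyme activity is read. DMSO is the negative control. IC50 values from replicate curves are log-averaged after ROUT outlier screening.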

[2] = tested on: Klebsiella pneumoniae; test: Antibacterial activity against Klebsiella pneumoniae ATCC 13883 after 6 to 8 hrs by bacterial proliferation assay; type: functional, organism-based
In short: (§2)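 Bacterial growth inhibition in liquid culture. The highest concentration tested was 100 µM. The mean was back-calculated from the average log value. Values above the top concentration were set 0.1 log unit higher.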

[3] = molecular target: HSP60/HSP10 (Homo sapiens, UniProt P10809); test: Inhibition of human N-terminal octa-His-tagged HSP60 expressed in Escherichia coli Rosetta(DE3) pLysS/human HSP10 expressed in Escherichia coli Rosetta(DE3) assessed as reduction in HSP60/HSP10-mediated denatured MDH refolding after 40 to 60 mins by spectrometric analysis
HSP60/HSP10, sequence (P10809 whole entry): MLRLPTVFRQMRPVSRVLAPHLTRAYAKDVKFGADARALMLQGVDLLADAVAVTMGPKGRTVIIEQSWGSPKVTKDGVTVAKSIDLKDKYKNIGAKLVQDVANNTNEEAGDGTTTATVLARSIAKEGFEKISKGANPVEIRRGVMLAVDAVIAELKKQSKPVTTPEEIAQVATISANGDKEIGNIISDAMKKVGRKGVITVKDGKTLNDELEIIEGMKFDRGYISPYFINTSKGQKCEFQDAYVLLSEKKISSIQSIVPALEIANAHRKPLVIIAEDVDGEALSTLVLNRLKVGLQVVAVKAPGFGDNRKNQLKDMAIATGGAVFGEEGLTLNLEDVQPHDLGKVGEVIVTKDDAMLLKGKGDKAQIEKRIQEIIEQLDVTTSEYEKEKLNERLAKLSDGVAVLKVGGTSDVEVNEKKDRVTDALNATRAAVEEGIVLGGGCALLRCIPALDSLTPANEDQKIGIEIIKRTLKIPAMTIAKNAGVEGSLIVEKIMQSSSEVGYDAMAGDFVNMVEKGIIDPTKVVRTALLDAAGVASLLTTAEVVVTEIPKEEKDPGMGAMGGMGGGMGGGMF
HSP60/HSP10, sequence (P61604 whole entry, further chain): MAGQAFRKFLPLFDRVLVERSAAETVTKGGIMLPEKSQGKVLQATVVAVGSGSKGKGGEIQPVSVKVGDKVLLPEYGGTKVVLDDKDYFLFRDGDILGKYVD
In short: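 Human HSP60/10 refolding of denatured MDH, run the same way as the GroEL/ES-dMDH assay. A binary complex of chaperonin and denatured MDH is formed, and refolding is started with ATP and HSP10. MDH activity is the read-out. DMSO is the negative control. IC50 values from replicate curves are log-averaged after ROUT outlier screening.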

[4] = tested on: Enterobacter cloacae; test: Antibacterial activity against Enterobacter cloacae subsp. cloacae ATCC 13047 after 24 hrs by bacterial proliferation assay; type: functional, organism-based; conditions: subsp. cloacae ATCC 13047, 24 h; in short: as §2
[5] = molecular target: T2, Thiosulfate sulfurtransferase (Homo sapiens, UniProt Q16762); test: Inhibition of refolded rhodanese (unknown origin) preincubated with Escherichia coli GroEL/GroES for 60 mins in absence of compound followed by compound addition by spectrometric analysis
T2 sequence (Q16762 whole entry): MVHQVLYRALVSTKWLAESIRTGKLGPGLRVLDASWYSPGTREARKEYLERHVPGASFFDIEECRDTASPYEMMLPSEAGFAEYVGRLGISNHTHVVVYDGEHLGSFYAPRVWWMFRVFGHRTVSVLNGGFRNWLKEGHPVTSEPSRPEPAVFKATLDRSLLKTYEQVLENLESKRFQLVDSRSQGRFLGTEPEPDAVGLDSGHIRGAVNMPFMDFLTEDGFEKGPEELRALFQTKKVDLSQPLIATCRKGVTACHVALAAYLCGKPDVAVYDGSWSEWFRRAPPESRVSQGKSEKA

[6] = Cytotoxicity against human THLE3 cells assessed as reduction in cell viability after 48 hrs by Alamar Blue reporter assay
[7] = molecular target: T1, E. coli GroEL/ES; test: Inhibition of Escherichia coli GroEL expressed in Escherichia coli DH5alpha/Escherichia coli GroES expressed in Escherichia coli BL21 (DE3) assessed as reduction in GroEL/GroES-mediated denatured rhodanese refolding after 45 mins by spectrometric analysis; in short: as §1
[8] = tested on: Staphylococcus aureus; test: Antibacterial activity against methicillin-resistant Staphylococcus aureus ATCC BAA-44 after 6 to 8 hrs by bacterial proliferation assay; type: functional, organism-based; conditions: Staphylococcus aureus, ATCC BAA-44
[9] = tested on: Pseudomonas aeruginosa; test: Antibacterial activity against Pseudomonas aeruginosa ATCC 10145 after 24 hrs by bacterial proliferation assay; type: functional, organism-based; conditions: ATCC 10145, 24 h; in short: as §2
[10] = tested on: Acinetobacter baumannii; test: Antibacterial activity against Acinetobacter baumannii ATCC 19606 after 24 hrs by bacterial proliferation assay; type: functional, organism-based; conditions: ATCC 19606 = CIP 70.34 = JCM 6841, 24 h; in short: as §2
[11] = (§3) Cytotoxicity against HEK293 cells assessed as reduction in cell viability after 48 hrs by Alamar Blue reporter assay; conditions: human, HEK293 cells
[12] = tested on: Enterococcus faecium; test: Antibacterial activity against Enterococcus faecium ATCC 19434 after 24 hrs by bacterial proliferation assay; type: functional, organism-based; conditions: ATCC 19434, 24 h
[13] = tested on: Staphylococcus aureus; test: Antibacterial activity against Staphylococcus aureus ATCC 25923 after 6 to 8 hrs by bacterial proliferation assay; type: functional, organism-based
[14] = Inhibition of refolded MDH (unknown origin) preincubated with Escherichia coli GroEL/GroES for 45 mins in absence of compound followed by compound addition and measured for 20 to 35 mins by spectrometric analysis
[15] = tested on: Staphylococcus aureus; test: Bactericidal activity against Staphylococcus aureus Rosenbach ATCC 25923 in biofilms preincubated for 24 hrs followed by compound wash out and measured after 24 hrs; type: functional, organism-based
In short: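 ATCC 25923 preculture (TSB + 0.5% glucose, OD600 0.01) grown stagnant 24 h at 37°C to form biofilm, without compound. Wells washed 3× with PBS, then fresh TSB added with compound (100 µM–46 nM, 3-fold, DMSO) for 24 h at 37°C. Washed again, then recovered in fresh TSB 24 h at 37°C.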

[16] = tested on: Staphylococcus aureus; test: Ratio of EC50 for bactericidal activity against Staphylococcus aureus Rosenbach ATCC 25923 in biofilms to EC50 for planktonic growth of Staphylococcus aureus Rosenbach ATCC 25923; type: functional
[17] = tested on: Staphylococcus aureus; test: Antibiofilm activity against Staphylococcus aureus Rosenbach ATCC 25923 after 24 hrs by crystal-violet based UV-Vis spectroscopy; type: functional, organism-based; conditions: Rosenbach ATCC 25923, 24 h
In short: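 ATCC 25923 colony grown overnight in TSB at 37°C with shaking, precultured 1 h in TSB + 0.5% glucose, then diluted to OD600 0.01. Incubated stagnant at 37°C for 24 h with compound (100 µM–46 nM, 3-fold, DMSO), alongside bacteria-free baseline plates. Wells washed, crystal violet stained 15 min, developed in MeOH:AcOH:H2O, A595.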

[18] = Therapeutic index, ratio of CC50 for HEK293 cells to EC50 for methicillin-resistant Staphylococcus aureus ATCC BAA-44; type: toxicity; conditions: human, read-out: Ratio CC50/EC50
In short: (§4)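 Ratio of human-cell CC50 to MRSA (ATCC BAA-44) EC50. […] EC50 comes from inhibition of MRSA proliferation in liquid culture. Replicate values were log-transformed, screened for outliers (ROUT, Q 10%), then averaged and back-calculated. Values above 100 µM were entered as 126 µM.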

[19] = tested on: Staphylococcus aureus; test: Antibacterial activity against methicillin-resistant Staphylococcus aureus ATCC BAA-44 precultured for 24 hrs passage with compound followed by subculture in presence of compound for 12 days serial passage; type: functional, organism-based
In short: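 Cells from the first well with OD600 >0.2 were sub-cultured 24 h in a fresh compound dilution series. Serial passage ran for 12 days, with EC50 determined after each passage. Averages are from triplicate analyses.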

[20] = Therapeutic index, ratio of CC50 for human THLE3 cells to EC50 for methicillin-resistant Staphylococcus aureus ATCC BAA-44; type: toxicity; conditions: read-out: Ratio CC50/EC50; in short: as §4
[21] = tested on: HEK293; test: as §3; conditions: human, hek293, 48 h
[22] = tested on: Staphylococcus aureus; test: Bactericidal activity against planktonic growth of Staphylococcus aureus Rosenbach ATCC 25923 preincubated for 24 hrs followed by compound wash out and measured after 24 hrs; type: functional, organism-based

Row | SMILES | EC50 [2] [µM] | EC50 [4] [µM] | IC50 [5] [µM] | IC50 [7] [µM] | EC50 [8] [µM] | EC50 [9] [µM] | EC50 [10] [µM] | EC50 [12] [µM] | EC50 [13] [µM] | IC50 [14] [µM] | also measured
1 | CCCCCCCCCC(=O)N[C@@H](Cc1c[nH]c2ccccc12)C(=O)NC(CC(N)=O)C(=O)N[C@@H](CC(=O)O)C(=O)N[C@@H]1C(=O)NCC(=O)N[C@@H](CCCN)C(=O)N[C@@H](CC(=O)O)C(=O)N[C@H](C)C(=O)N[C@@H](CC(=O)O)C(=O)NCC(=O)N[C@H](CO)C(=O)N[C@@H]([C@H](C)CC(=O)O)C(=O)N[C@@H](CC(=O)c2ccccc2N)C(=O)O[C@@H]1C (single isomer, unassigned) [DAPTOMYCIN] | > 100 | > 100 | > 100 | > 100 | 1 | > 100 | > 100 | 9.2 | 0.68 | > 63 | IC50 [1]: > 100 µM; IC50 [3]: > 100 µM; CC50 at 48 h ([6]; THLE3 cells): > 100 µM; CC50 at 48 h [11]: > 100 µM
2 | O=C(Nc1ccc(Sc2nc3ccccc3s2)c(Cl)c1)c1cc(Br)cc(Br)c1O | > 100 | > 100 | > 100 | 1.5 | 0.55 | > 100 | 66 | 0.52 | 0.36 | 6.8 | EC50 [15]: 2.4 µM; Ratio EC50 [16]: 5 - 15; EC50 [17]: 0.72 µM; selectivity ratio [18]: > 50; Activity [19]: Active; CC50 ([6]; 48 h): 14 µM; selectivity ratio [20]: > 50; CC50 [21]: 76 µM; EC50 [22]: 0.36 µM
